This note sets out measurements from ChEMBL document CHEMBL1132999, “Synthesis and oral antitumor activity of tetrakis(carboxylato)platinum(IV) complexes” (J Med Chem, 2000).

The nature of data set [1]: Partition coefficient (logP). The format is physicochemical. The settings on record: octanol/water.
Data set [2] deals with Mus musculus. Kind of data set: antitumor activity (survival) by the oral administration of 100 mg/kg scheduled treatment (Q1D x 5) in BDF1 mice inoculated with L1210 leukemia. The format is functional, organism-based. Also noted: dose 100 mg/kg. The settings on record: at 100 mg/kg. The gist of the method:
(§1)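 BDF1 mice inoculated with L1210 leukaemia and fasted before dosing. Complexes suspended in 0.2 mL 0.5% Tween 80 and given by stomach catheter on days 1-5 (Q1D × 5). Activity expressed as T/C (%), the ratio of mean survival time (days) of treated versus control mice.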

A further data set has as its system L1210. Kind of data set: in vitro antitumor activity (cytotoxicity) against the murine leukemia L1210 cell. The format is functional, cell-based. The settings on record: Mus musculus.
Data set [3] has as its system Mus musculus. Description: antitumor activity (survival) by the oral administration of 150 mg/kg scheduled treatment (Q1D x 5) in BDF1 mice inoculated with L1210 leukemia; toxic. The format is functional, organism-based. Also noted: dose 150 mg/kg. The gist of the method:
as §1

Data set [4] concerns Mus musculus. Description: antitumor activity (survival) by the oral administration of 150 mg/kg scheduled treatment (Q1D x 5) in BDF1 mice inoculated with L1210 leukemia. The format is functional, organism-based. The arrangement: dose 150 mg/kg. The conditions noted are these: at 150 mg/kg. The method in brief: as §1

With “[Pt(O2CC3H7)4(dach)]dach : trans-(+/-)-1,2-diaminocyclohexane [listing 1 of 2 here]”, the logP (as a rule, a log measure of how a compound divides between an organic and an aqueous phase) in data set [1] came out at 1.54.

For the substance “[Pt(O2CC3H7)4(dach)]dach : trans-(+/-)-1,2-diaminocyclohexane [listing 2 of 2 here]”, the T/C – broadly, the ratio of treated to control – was 108% with Mus musculus [2] and “Toxic” with Mus musculus [3]. The same substance returned an ED50 in the data set on L1210 of 6.2 µM. With “[Pt(O2CC4H9)4(dach)]dach : trans-(+/-)-1,2-diaminocyclohexane [listing 1 of 2 here]”, the logP in data set [1] is given as 2.54. The substance “[Pt(O2CC4H9)4(dach)]dach : trans-(+/-)-1,2-diaminocyclohexane [listing 2 of 2 here]” returned an ED50 in the data set with L1210 above 50 µM. The same substance showed a T/C with Mus musculus [4] of 107%.

Substance “[Pt(O2CC5H11)4(dach)]dach : trans-(+/-)-1,2-diaminocyclohexane [listing 1 of 2 here]” showed a log partition coefficient (logP) in data set [1] of 3.03. Regarding “[Pt(O2CC5H11)4(dach)]dach : trans-(+/-)-1,2-diaminocyclohexane [listing 2 of 2 here]”, the ED50 in the data set with L1210 is above 50 µM. This substance gave a T/C in the data set on Mus musculus [4] of 98.9%. In data set [1], “[Pt(O2CCH3)4(dach)]dach [listing 1 of 2 here]” showed a lipophilicity (logP) of -1.59. In turn, “[Pt(O2CCH3)4(dach)]dach [listing 2 of 2 here]” came in with an ED50 in the data set with L1210 of 25.8 µM. This substance returned a T/C with Mus musculus [4] of 100%. For [Pt(OH)4(dach)]dach the same measures were 32.6 µM and 112%.
